Results: ChEMBL document CHEMBL1122281, “Synthesis and antifilarial activity of N-[4-[[4-alkoxy-3-[(dialkylamino)methyl]phenyl]amino]- 2-pyrimidinyl]-N'-phenylguanidines” (J Med Chem, 1983)

Tests used:
Litomosoides carinii [1] = assay: Antifilarial activity against Litomosoides carinii infections in the Jird at dose 100 mg/kg administered orally; type: functional; settings: route oral
In short: (§1)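 L. carinii-infected jirds were dosed. Survivors were killed 55–70 days after the first dose, and the pleural and peritoneal cavities were searched for adult worms. Live worms at autopsy were scored as a percentage relative to sham-dosed controls. Adult worm reduction above 60% was the activity criterion.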

Litomosoides carinii [2] = assay: Antifilarial activity against Litomosoides carinii infections in the Jird at dose 3 mg/kg administered orally; type: functional; settings: route oral; in short: as §1
Litomosoides carinii [3] = assay: Antifilarial activity against Litomosoides carinii infections in the Jird at dose 100 mg/kg administered subcutaneously; type: functional; settings: route subcutaneous; in short: as §1
Litomosoides carinii [4] = assay: Antifilarial activity against Litomosoides carinii infections in the Jird at dose 25 mg/kg administered orally; type: functional; settings: route oral; in short: as §1
[5] = Antifilarial activity against Litomosoides carinii infections in the Jird at dose 100 mg/kg administered subcutaneously; two or more animals died prematurely considered to be drug toxicity.; type: organism-based, Meriones unguiculatus; parameters: dose 100 mg/kg, route subcutaneous; settings: gerbil, in vivo, sc
In short: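 Jirds infected with Litomosoides carinii. Surviving animals killed 55–70 days after first drug dose; pleural and peritoneal cavities searched for adult worms. Live worm count at autopsy scored as percentage relative to sham-dosed controls. Activity criterion: adult worm reduction exceeding 60%.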

Litomosoides carinii [6] = assay: Antifilarial activity against Litomosoides carinii infections in the Jird at dose 25 mg/kg administered subcutaneously; type: functional; settings: route subcutaneous; in short: as §1
Litomosoides carinii [7] = assay: Antifilarial activity against Litomosoides carinii infections in the Jird at dose 12 mg/kg administered orally; type: functional; settings: route oral; in short: as §1
Litomosoides carinii [8] = assay: Antifilarial activity against Litomosoides carinii infections in the Jird at dose 50 mg/kg administered orally; type: functional; settings: route oral; in short: as §1
Litomosoides carinii [9] = assay: Antifilarial activity against Litomosoides carinii infections in the Jird at dose 0.5 mg/kg administered orally; type: functional; settings: route oral; in short: as §1

Compound	Reduction of live worms (Litomosoides carinii [1])	Reduction of live worms (Litomosoides carinii [2])	Reduction of live worms (Litomosoides carinii [3])	Reduction of live worms (Litomosoides carinii [4])	Animals dead [5]	Reduction of live worms (Litomosoides carinii [6])	Reduction of live worms (Litomosoides carinii [7])	Reduction of live worms (Litomosoides carinii [8])	Reduction of live worms (Litomosoides carinii [9])
CCN(CC)Cc1cc(Nc2cc(C(F)(F)F)nc(/N=C(\N)Nc3ccc(OC)cc3)n2)ccc1O	95%	2%	95%	100%	–	–	–	–	–
CCN(CC)Cc1cc(Nc2cc(C(F)(F)F)nc(/N=C(\N)Nc3ccc(C(F)(F)F)cc3)n2)ccc1OCc1ccccc1	100%	0%	100%	100%	–	–	–	–	–
COc1ccc(Nc2cc(C(F)(F)F)nc(/N=C(\N)Nc3ccc(Cl)c(Cl)c3)n2)cc1CN(C)C	100%	100%	100%	100%	> 2	–	–	–	–
CCN(CC)Cc1cc(Nc2cc(C(F)(F)F)nc(/N=C(\N)Nc3ccc(Cl)c(Cl)c3)n2)ccc1OC	–	100%	100%	100%	–	100%	–	–	–
CCOc1ccc(Nc2cc(-c3ccccc3)nc(/N=C(\N)Nc3ccc(Cl)c(Cl)c3)n2)cc1CN(CC)CC	–	15%	–	78%	> 2	–	–	–	–
CCN(CC)Cc1cc(Nc2cc(C(F)(F)F)nc(/N=C(\N)Nc3ccc(Oc4ccccc4)cc3)n2)ccc1OC	–	–	0%	27%	> 2	–	–	–	–
CCN(CC)Cc1cc(Nc2ccnc3cc(Cl)ccc23)ccc1O.Cl	72%	–	100%	71%	–	61%	–	–	–
CCN(CC)Cc1cc(Nc2cc(C(F)(F)F)nc(/N=C(\N)Nc3ccc(Cl)c(Cl)c3)n2)ccc1OC(C)C	100%	11%	100%	100%	–	–	–	–	–
CN1CCN(Cc2cc(Nc3cc(C(F)(F)F)nc(/N=C(\N)Nc4ccccc4)n3)ccc2O)CC1	91%	–	–	–	–	–	0%	78%	–
N/C(=N\c1ccc(Cl)cc1)Nc1nc(Nc2ccc(O)c(CN3CCCC3)c2)cc(C(F)(F)F)n1	–	–	–	–	–	–	87%	100%	–
CN(C)Cc1cc(Nc2cc(C(F)(F)F)nc(/N=C(\N)Nc3ccc(C(F)(F)F)cc3)n2)ccc1O	–	54%	–	100%	> 2	–	–	–	–
CCN(CC)Cc1cc(Nc2cc(C(F)(F)F)nc(/N=C(\N)Nc3ccccc3)n2)ccc1OC	–	–	–	–	–	–	38%	100%	–
CCN(CC)Cc1cc(Nc2cc(C(F)(F)F)nc(/N=C(\N)Nc3ccc(C(F)(F)F)cc3)n2)ccc1OC	100%	73%	100%	100%	–	–	–	–	–
CCOc1ccc(Nc2cc(C(F)(F)F)nc(/N=C(\N)Nc3ccc(Cl)c(Cl)c3)n2)cc1CN(CC)CC	100%	21%	–	100%	–	–	–	–	–
CN(C)Cc1cc(Nc2cc(C(F)(F)F)nc(/N=C(\N)Nc3ccc(Cl)c(Cl)c3)n2)ccc1O	100%	90%	–	100%	–	–	–	–	100%
CCN(CC)Cc1cc(Nc2cc(C(F)(F)F)nc(/N=C(\N)Nc3ccccc3)n2)ccc1O	–	–	–	–	–	–	47%	100%	–
CCNCc1cc(Nc2nc(/N=C(\N)Nc3ccc(Cl)c(Cl)c3)nc3c2CCCC3)ccc1OC	–	–	–	–	> 2	69%	–	–	–
CCNCc1cc(Nc2cc(C(F)(F)F)nc(/N=C(\N)Nc3ccc(C(F)(F)F)cc3)n2)ccc1OC	100%	30%	100%	100%	–	–	–	–	–
CN1CCN(Cc2cc(Nc3cc(C(F)(F)F)nc(/N=C(\N)Nc4ccc(Cl)cc4)n3)ccc2O)CC1	–	–	–	–	–	–	38%	98%	–
